Measured values published in article PMC11528686 (Insect biochemistry and molecular biology, 2022).

Key:
[1] = biological target: PGRP3s; assay: SPR on a Biacore T200; assay type: binding; details: read-out: Kd (μM), values without parentheses
Summary of the method: (§1)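 Association and dissociation were run on a Biacore T200 with amine-coupled protein. DAP- or Lys-muramyl pentapeptide, stored at −20 °C, was flowed in HBS-EP (10 mM HEPES, 150 mM NaCl, 3 mM EDTA, 0.005% polysorbate 20) at 30 μl/min and 25 °C. Multi-concentration curves were globally fitted to 1:1 and two-state models, and Kd came from the fit with lower χ2.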

[2] = biological target: PGRP3s; assay: SPR on a Biacore T100; assay type: binding; details: read-out: Kd (μM), values in parentheses
Summary of the method: (§2)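 On a Biacore T100, protein was amine-coupled and DAP- or Lys-muramyl pentapeptide, freshly prepared, was flowed in HBS-EP (10 mM HEPES, 150 mM NaCl, 3 mM EDTA, 0.005% polysorbate 20) at 30 μl/min and 25 °C. Curves at several analyte concentrations were globally fitted to 1:1 and two-state models, and the fit with lower χ2 gave Kd.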

[3] = biological target: PGRP12e; assay: SPR on a Biacore T200; assay type: binding; details: read-out: Kd (μM), values without parentheses
Summary of the method: as §1

[4] = biological target: PGRP13f; assay: SPR on a Biacore T200; assay type: binding; details: read-out: Kd (μM), values without parentheses
Summary of the method: as §1

[5] = biological target: T1, PGRP1 (Manduca sexta, UniProt Q86RS6); assay: SPR on a Biacore T100; assay type: binding; details: read-out: Kd (μM), values in parentheses; cited from earlier work
T1 sequence (Q86RS6 20-191): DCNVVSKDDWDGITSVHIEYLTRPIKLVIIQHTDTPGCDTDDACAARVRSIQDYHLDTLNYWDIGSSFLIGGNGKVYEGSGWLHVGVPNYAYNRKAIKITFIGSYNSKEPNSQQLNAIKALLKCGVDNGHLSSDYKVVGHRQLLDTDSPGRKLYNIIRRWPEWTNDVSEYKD

[6] = biological target: PGRP5; assay: SPR on a Biacore T200; assay type: binding; details: read-out: Kd (μM), values without parentheses
Summary of the method: as §1

[7] = biological target: PGRP3f; assay: SPR on a Biacore T200; assay type: binding; details: read-out: Kd (μM), values without parentheses
Summary of the method: as §1

[8] = biological target: T1, PGRP1; assay: SPR on a Biacore T200; assay type: binding; details: read-out: Kd (μM), values without parentheses
Summary of the method: as §1

[9] = biological target: T2, PGRP2 (Manduca sexta, UniProt D1KRK9); assay: SPR on a Biacore T100; assay type: binding; details: read-out: Kd (μM), values in parentheses
T2 sequence (D1KRK9 19-196): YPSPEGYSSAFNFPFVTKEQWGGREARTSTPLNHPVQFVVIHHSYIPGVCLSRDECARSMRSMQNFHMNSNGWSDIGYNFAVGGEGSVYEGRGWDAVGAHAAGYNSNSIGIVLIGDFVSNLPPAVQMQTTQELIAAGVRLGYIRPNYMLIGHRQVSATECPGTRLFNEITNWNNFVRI
Summary of the method: as §2

[10] = biological target: PGRP4; assay: SPR on a Biacore T200; assay type: binding; details: read-out: Kd (μM), values without parentheses
Summary of the method: as §1

[11] = system: proPO activation in cell-free hemolymph from naïve larvae; assay: Elicitor-independent proPO activation in plasma from naïve larvae; assay type: biochemical, Manduca sexta; details: at 40 ng/μl protein, 60 min, room temperature, no bacterial elicitor
Summary of the method: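 Naïve larval plasma (day 2, 5th instar; hemocytes removed by 5000 × g, 5 min; stored −80 °C, used within a month) was diluted ten-fold in 20 mM Tris-HCl pH 8.0, 1 mM CaCl2, 0.001% Tween-20. Plasma (5 μl) was mixed with 0–1000 ng protein (final 25 μl) and incubated 60 min. BSA served as negative control. PO was read with dopamine at A470 in kinetic mode; mean ± SD, n = 3.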

Row | Substance | Kd [1] | Kd [2] | Kd [3] | Kd [4] | Kd [5] | Kd [6] | Kd [7] | Kd [8] | Kd [9] | Kd [10] | PO activity [11]
1 | DAP-muramyl pentapeptide (meso-diaminopimelic acid-type peptidoglycan monomer) [DAP-MPP] | 1.75 µM | 0.42 µM | 2.64 µM | 1.8 µM | 0.57 µM | 2.01 µM | 4.7 µM | 2.01 µM | 0.49 µM | 4.06 µM | 
2 | Lys-muramyl pentapeptide (Lys-type peptidoglycan monomer) [Lys-MPP] | 23.8 µM | 64 µM |  | 8.77 µM | 45.6 µM | 37.8 µM | 29.2 µM | 38 µM | > 100 µM | 79.8 µM | 
3 | bovine serum albumin [BSA] |  |  |  |  |  |  |  |  |  |  | 0.1 U
